Assay results published in ChEMBL document CHEMBL2069246, “Oxadiazoles in medicinal chemistry” (J Med Chem, 2012).
Converted amounts (≈) assume the structure as drawn.

How the values were obtained:
[1] = Lipophilicity, log D of the compound at pH 7.4; type: physicochemical; conditions: buffer
[2] = Aqueous solubility of the compound in HBSS buffer at pH 7.4; type: physicochemical
[3] = Intrinsic clearance in human liver microsomes at 1 mg/ml; type: ADME, Microsome; conditions: read-out: CLH
Procedure, shortened: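 Compound incubated 45 min at 37 °C with human liver microsomes at 1 mg/mL. CLint is taken from the rate of parent disappearance.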

[4] = target: T1, Cytochrome P450 3A4 (Homo sapiens, UniProt P08684); assay: Inhibition of human recombinant CYP3A4 coexpressed in Escherichia coli; type: ADME
Procedure, shortened: (§1)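 Human recombinant cytochrome P450s at 37 °C. Read-out is inhibition of metabolic degradation of each isoform's substrate. Percent inhibition is measured at five test concentrations and converted to IC50.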

[5] = target: T2, Cytochrome P450 2D6 (Homo sapiens, UniProt P10635); assay: Inhibition of human recombinant CYP2D6 coexpressed in Escherichia coli; type: ADME; procedure, shortened: as §1
[6] = target: T3, Cytochrome P450 2C8 (Homo sapiens, UniProt P10632); assay: Inhibition of human recombinant CYP2C8 coexpressed in Escherichia coli; type: ADME; procedure, shortened: as §1
T3 sequence (P10632 whole entry): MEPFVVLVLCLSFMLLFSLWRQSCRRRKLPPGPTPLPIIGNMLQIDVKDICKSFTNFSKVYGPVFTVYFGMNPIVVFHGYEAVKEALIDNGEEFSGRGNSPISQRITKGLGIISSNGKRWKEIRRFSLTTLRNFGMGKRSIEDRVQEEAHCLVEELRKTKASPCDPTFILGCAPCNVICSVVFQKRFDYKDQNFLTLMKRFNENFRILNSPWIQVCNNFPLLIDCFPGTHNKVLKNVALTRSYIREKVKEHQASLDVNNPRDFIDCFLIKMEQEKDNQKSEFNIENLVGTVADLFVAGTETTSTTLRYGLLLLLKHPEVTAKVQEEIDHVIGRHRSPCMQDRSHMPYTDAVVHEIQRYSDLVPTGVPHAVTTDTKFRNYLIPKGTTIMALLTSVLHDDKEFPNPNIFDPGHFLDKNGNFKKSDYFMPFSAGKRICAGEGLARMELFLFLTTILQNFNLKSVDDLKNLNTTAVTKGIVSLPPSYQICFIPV

[7] = target: T4, Cytochrome P450 2C9 (Homo sapiens, UniProt P11712); assay: Inhibition of human recombinant CYP2C9 coexpressed in Escherichia coli; type: ADME; procedure, shortened: as §1
[8] = target: T5, Cytochrome P450 2C19 (Homo sapiens, UniProt P33261); assay: Inhibition of human recombinant CYP2C19 coexpressed in Escherichia coli; type: ADME; procedure, shortened: as §1
[9] = target: T6, Cytochrome P450 1A2 (Homo sapiens, UniProt P05177); assay: Inhibition of human recombinant CYP1A2 coexpressed in Escherichia coli using phenacetin as probe; type: ADME; procedure, shortened: as §1
T6 sequence (P05177 whole entry): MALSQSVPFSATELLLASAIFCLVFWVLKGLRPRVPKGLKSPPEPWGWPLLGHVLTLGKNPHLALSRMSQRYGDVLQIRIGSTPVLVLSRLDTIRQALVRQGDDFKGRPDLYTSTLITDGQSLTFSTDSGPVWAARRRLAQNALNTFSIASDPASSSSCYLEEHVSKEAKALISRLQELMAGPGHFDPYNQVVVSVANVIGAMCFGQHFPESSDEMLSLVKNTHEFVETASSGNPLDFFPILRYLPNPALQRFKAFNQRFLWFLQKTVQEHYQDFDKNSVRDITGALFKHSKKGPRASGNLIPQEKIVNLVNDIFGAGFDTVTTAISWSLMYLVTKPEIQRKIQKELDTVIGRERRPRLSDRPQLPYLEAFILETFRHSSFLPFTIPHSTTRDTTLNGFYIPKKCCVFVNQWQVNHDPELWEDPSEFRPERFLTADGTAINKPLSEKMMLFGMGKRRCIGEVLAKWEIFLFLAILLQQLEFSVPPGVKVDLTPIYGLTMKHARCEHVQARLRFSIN

[10] = target: T1, Cytochrome P450 3A4; assay: Activity of human recombinant CYP3A4 assessed as enzyme contribution towards compound metabolism at 37 degC; type: ADME; set-up: concentration or dose not given beside the values
Procedure, shortened: (§2)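 CYP reaction phenotyping with human recombinant P450 isoforms at 37 °C. Each isoform's share of compound metabolism is given as percent contribution relative to the other isoforms in the test.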

[11] = target: T2, Cytochrome P450 2D6; assay: Activity of human recombinant CYP2D6 assessed as enzyme contribution towards compound metabolism at 37 degC; type: ADME; procedure, shortened: as §2
[12] = target: T6, Cytochrome P450 1A2; assay: Activity of human recombinant CYP1A2 assessed as enzyme contribution towards compound metabolism at 37 degC; type: ADME; procedure, shortened: as §2
[13] = target: T4, Cytochrome P450 2C9; assay: Activity of human recombinant CYP2C9 assessed as enzyme contribution towards compound metabolism at 37 degC; type: ADME; procedure, shortened: as §2
[14] = target: T5, Cytochrome P450 2C19; assay: Activity of human recombinant CYP2C19 assessed as enzyme contribution towards compound metabolism at 37 degC; type: ADME; procedure, shortened: as §2
[15] = target: T3, Cytochrome P450 2C8; assay: Activity of human recombinant CYP2C8 assessed as enzyme contribution towards compound metabolism at 37 degC; type: ADME; procedure, shortened: as §2
[16] = target: Voltage-gated inwardly rectifying potassium channel KCNH2 (Homo sapiens, UniProt Q12809); assay: Inhibition of human ERG channel expressed in CHO cells by patch clamp assay
[17] = Dissociation constant, pKa of the compound; type: physicochemical

Chain of Voltage-gated inwardly rectifying potassium channel KCNH2 (Q12809 whole entry): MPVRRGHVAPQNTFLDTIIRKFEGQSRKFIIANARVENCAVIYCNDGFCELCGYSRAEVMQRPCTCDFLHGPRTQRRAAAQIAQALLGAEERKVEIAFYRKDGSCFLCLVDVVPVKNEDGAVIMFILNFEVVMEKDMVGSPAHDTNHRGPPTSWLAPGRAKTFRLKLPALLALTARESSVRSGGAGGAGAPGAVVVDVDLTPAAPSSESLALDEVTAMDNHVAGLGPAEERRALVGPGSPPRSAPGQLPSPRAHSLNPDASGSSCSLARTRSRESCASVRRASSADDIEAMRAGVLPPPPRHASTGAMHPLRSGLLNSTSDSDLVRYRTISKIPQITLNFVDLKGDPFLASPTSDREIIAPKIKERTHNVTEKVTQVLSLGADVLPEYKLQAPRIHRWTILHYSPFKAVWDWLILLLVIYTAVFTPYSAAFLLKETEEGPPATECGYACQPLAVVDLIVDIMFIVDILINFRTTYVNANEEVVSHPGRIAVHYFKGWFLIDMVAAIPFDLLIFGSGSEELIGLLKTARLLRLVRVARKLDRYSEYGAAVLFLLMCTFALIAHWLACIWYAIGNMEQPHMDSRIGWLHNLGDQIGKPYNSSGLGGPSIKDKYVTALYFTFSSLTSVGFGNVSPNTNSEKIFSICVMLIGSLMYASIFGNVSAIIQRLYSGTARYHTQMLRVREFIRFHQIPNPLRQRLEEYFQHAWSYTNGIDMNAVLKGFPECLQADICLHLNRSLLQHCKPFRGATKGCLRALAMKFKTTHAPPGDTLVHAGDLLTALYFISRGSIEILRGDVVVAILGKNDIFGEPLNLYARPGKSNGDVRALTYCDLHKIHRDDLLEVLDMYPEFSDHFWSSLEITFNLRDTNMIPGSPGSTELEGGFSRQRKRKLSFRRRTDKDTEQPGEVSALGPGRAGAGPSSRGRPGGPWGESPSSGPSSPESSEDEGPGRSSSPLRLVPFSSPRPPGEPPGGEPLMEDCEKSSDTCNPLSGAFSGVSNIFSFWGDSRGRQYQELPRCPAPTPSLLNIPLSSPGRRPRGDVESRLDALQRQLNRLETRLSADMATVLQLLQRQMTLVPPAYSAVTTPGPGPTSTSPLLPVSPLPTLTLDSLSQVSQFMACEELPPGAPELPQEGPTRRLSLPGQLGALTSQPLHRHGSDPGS
T2 sequence (P10635 whole entry): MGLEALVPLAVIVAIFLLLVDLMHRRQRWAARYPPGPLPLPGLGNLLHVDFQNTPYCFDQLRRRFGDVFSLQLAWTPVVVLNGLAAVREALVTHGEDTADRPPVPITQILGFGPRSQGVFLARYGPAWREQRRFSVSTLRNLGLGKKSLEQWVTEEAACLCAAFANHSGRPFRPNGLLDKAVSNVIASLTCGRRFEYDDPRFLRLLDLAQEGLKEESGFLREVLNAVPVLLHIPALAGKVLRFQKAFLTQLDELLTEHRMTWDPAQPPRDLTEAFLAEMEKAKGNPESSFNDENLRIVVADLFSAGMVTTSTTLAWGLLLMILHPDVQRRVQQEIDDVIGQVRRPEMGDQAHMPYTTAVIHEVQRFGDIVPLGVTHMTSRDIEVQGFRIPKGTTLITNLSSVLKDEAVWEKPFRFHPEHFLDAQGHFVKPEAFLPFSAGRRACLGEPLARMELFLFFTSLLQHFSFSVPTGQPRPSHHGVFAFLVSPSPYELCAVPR
T5 sequence (P33261 whole entry): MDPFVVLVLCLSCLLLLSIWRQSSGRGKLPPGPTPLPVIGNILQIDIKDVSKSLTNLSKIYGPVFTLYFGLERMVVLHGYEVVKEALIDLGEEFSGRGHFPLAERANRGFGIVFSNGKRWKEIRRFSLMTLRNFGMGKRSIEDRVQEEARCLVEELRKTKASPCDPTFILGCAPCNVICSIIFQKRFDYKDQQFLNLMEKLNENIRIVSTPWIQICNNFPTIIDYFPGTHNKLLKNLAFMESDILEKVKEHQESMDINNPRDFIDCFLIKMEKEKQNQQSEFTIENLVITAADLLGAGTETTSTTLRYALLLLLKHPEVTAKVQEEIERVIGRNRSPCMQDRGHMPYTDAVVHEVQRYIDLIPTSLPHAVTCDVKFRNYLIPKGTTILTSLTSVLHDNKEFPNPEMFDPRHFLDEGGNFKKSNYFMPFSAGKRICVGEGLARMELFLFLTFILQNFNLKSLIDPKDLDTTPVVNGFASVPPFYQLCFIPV
T4 sequence (P11712 whole entry): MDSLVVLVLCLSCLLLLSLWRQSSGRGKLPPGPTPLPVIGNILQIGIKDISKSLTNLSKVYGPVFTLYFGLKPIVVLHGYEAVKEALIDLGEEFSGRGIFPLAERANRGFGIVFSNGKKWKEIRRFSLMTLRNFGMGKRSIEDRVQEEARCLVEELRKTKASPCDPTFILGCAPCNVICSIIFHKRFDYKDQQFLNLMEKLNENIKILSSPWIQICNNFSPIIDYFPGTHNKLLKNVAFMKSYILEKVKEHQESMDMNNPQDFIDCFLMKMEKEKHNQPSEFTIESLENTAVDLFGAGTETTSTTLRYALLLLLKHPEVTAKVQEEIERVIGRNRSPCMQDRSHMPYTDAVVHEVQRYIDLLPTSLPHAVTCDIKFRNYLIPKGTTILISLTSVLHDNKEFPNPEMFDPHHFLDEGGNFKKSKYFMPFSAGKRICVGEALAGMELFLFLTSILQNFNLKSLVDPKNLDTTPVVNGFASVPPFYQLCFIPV
T1 sequence (P08684 whole entry, canonical isoform): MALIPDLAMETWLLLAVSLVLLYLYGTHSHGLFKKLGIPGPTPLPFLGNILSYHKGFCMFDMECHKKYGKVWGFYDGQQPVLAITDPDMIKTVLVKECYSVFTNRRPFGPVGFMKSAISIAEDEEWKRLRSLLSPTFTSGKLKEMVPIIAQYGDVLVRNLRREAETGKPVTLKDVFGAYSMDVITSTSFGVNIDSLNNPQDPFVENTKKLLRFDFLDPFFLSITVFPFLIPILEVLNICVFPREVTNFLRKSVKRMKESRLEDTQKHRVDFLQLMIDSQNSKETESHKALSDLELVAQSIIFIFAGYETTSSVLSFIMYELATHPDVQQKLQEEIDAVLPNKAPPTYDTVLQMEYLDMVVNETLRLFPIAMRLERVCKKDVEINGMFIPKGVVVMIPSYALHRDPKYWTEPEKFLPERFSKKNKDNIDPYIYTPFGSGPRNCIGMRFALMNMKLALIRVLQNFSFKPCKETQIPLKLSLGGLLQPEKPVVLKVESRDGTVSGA

| SMILES | logD [1] | solubility [2] | pKa [17] | IC50 [16] | other results |
| --- | --- | --- | --- | --- | --- |
| CCCc1cc(=O)[nH]c(SCc2nnc(-c3ccccc3)o2)n1 | 2.2 | 81 µM (≈ 26.6 µg/mL) | – | – | – |
| c1ccc(-c2nnc(-c3ccccc3)o2)cc1 | 4 | 26 µM (≈ 5.78 µg/mL) | – | – | – |
| C[C@@H](Oc1nnc(-c2ccncc2)n1C)c1noc(-c2cccc(Cl)c2)n1 | 3 | – | 3.4 | 11.6 µM | – |
| CCCc1cc(O)nc(SCc2nc(-c3ccccc3)no2)n1 | 3.1 | 5 µM (≈ 1.64 µg/mL) | – | – | – |
| c1cncc(-c2ccc(-c3noc(C4CN5CCC4CC5)n3)o2)c1 (stereo unspecified) | 0.7 | – | 8.8 | 6.4 µM | – |
| CN(Cc1nc2ccccc2c(=O)[nH]1)Cc1nnc(-c2ccccc2)o1 | 2 | – | 2.3 | > 33 µM | – |

Further lines, with some results ahead:

| logD [1] | solubility [2] | pKa [17] | SMILES | IC50 [16] | other results |
| --- | --- | --- | --- | --- | --- |
| 3.6 | – | 6.7 | c1ccc(CN2CCN(Cc3nnc(-c4ccccc4)o3)CC2)cc1 | 27.3 µM | microsomal CLint [3]: 4 µL/min/mg; IC50 [4]: > 20 µM; IC50 [5]: > 20 µM; IC50 [6]: > 20 µM; IC50 [7]: > 20 µM; IC50 [8]: > 20 µM; IC50 [9]: > 20 µM; Activity [10]: 92%; Activity [11]: 1.7%; Activity [12]: 0%; CYP isoform contribution to compound metabolism [13]: 1.2%; Activity [14]: 3.2%; Activity [15]: 1.5% |
| 5.9 | 7 µM (≈ 1.56 µg/mL) | – | c1ccc(-c2noc(-c3ccccc3)n2)cc1 | – | – |
| 5.3 | – | 4.4 | c1ccc(-c2noc(CN3CCN(Cc4nc5ccccc5s4)CC3)n2)cc1 | 13 µM | – |
